In ChEMBL document CHEMBL1149546, “(2R,3S)-(+)- and (2S,3R)-(-)-Halofuginone lactate: synthesis, absolute configuration, and activity against Cryptosporidium parvum” (Bioorg Med Chem Lett, 2007):
Calls of active or inactive are those of the source. The calls are words filed in the database; no cut-off is given here.

What was measured:
Cryptosporidium parvum [1] = experiment: Antiprotozoal activity against Cryptosporidium parvum at 0.8 nM; format: functional, organism-based
Procedure, shortened: (§1)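 C. parvum development measured in host-cell culture across three independent compound dilution series, with monensin as positive control. The read-out was parasite foci area, with control and test cultures normalized to 100,000 µm² of foci area.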

Cryptosporidium parvum [2] = experiment: Antiprotozoal activity against Cryptosporidium parvum; format: functional, organism-based; procedure, shortened: as §1
Mus musculus [3] = experiment: Toxicity in Crl:NMRI mouse at 10 mg/kg, po; format: organism-based; design: dose 10 mg/kg, route oral; details: in vivo
Procedure, shortened: (§2)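 Single oral doses of lactate salts (5, 10 and/or 20 mg/kg bodyweight) were given to 4-week-old female Crl:NMRI mice, n = 3 per group. Moribund mice were euthanized.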

Mus musculus [4] = experiment: Toxicity in Crl:NMRI mouse at 5 mg/kg, po; format: organism-based; design: dose 5 mg/kg, route oral; details: in vivo; procedure, shortened: as §2
Mus musculus [5] = experiment: Toxicity in Crl:NMRI mouse at 20 mg/kg, po; format: organism-based; design: dose 20 mg/kg, route oral; details: in vivo; procedure, shortened: as §2
Cryptosporidium parvum [6] = experiment: Antiprotozoal activity against Cryptosporidium parvum up to 6 nM; format: functional; procedure, shortened: as §1

Row | SMILES | Activity (Cryptosporidium parvum [1]) | Activity (Cryptosporidium parvum [2]) | Activity (Cryptosporidium parvum [6]) | other results
1 | CC(O)C(=O)O.O=C(C[C@H]1NCCC[C@@H]1O)Cn1cnc2cc(Br)c(Cl)cc2c1=O | inactive | Active |  | Activity (Mus musculus [3]): Toxic; Activity (Mus musculus [4]): Toxic
2 | CC(O)C(=O)O.O=C(C[C@@H]1NCCC[C@H]1O)Cn1cnc2cc(Br)c(Cl)cc2c1=O |  |  |  | Activity (Mus musculus [5]): Not Active
3 | CC(O)C(=O)O.O=C(CC1NCCCC1O)Cn1cnc2cc(Br)c(Cl)cc2c1=O (racemic; form 1) [HALOFUGINONE LACTATE] |  |  | 80% | 
4 | O=C(CC1NCCCC1O)Cn1cnc2cc(Br)c(Cl)cc2c1=O (racemic; form 2) | inactive | Active |  | 
5 | Br.O=C(CC1NCCCC1O)Cn1cnc2cc(Br)c(Cl)cc2c1=O (racemic; form 2) [HALOFUGINONE HYDROBROMIDE] |  |  | 80% | 
6 | O=C(CC1NCCCC1O)Cn1cnc2cc(Br)c(Cl)cc2c1=O (racemic; form 1) | inactive | Active |  | 
